Test results as given in ChEMBL document CHEMBL3351406, “Synthesis and biological evaluation of the [d-MeAla(11)]-epimer of coibamide A” (Bioorg Med Chem Lett, 2015).
Where a SMILES comes first, the peptide text is derived from it. Bridges are numbered along the chain shown (N, C = ends). [ ]: non-standard residue; d: D form. The star is where a group is joined. NMe2Val = CC(C)[C@@H](C(=O)*)N(C)C; NMeI = CC[C@H](C)[C@H](NC)C(=O)O; NMeT = CN[C@H](C(=O)O)[C@@H](C)O; NMeL = CN[C@@H](CC(C)C)C(=O)O; Hiv = CC(C)[C@H](O)C(=O)O; NMeS = CN[C@@H](CO)C(=O)O; NMeA = CN[C@@H](C)C(=O)O; dNMeA = CN[C@H](C)C(=O)O

Key:
Type in all cases: functional, cell-based
SF-295 = assay: Cytotoxicity against human SF295 cells assessed as growth inhibition after 72 hrs by MTT assay; conditions: SF-295, 72 h
In short: (§1)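 Media: PC-3 in DMEM with 10% FBS, 2 mM L-glutamine and penicillin/streptomycin; SF-295, MDA-MB-231 and H292 in RPMI-1640 with 10% FBS, 2 mM L-glutamine, 1 mM pyruvate and penicillin/streptomycin. Cells were seeded at 3,000 per well 16 h before adding compound or DMSO vehicle, then kept 72 h at 5% CO2. Viability was measured by MTT, normalised to vehicle-treated cells as 100%.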

NCI-H292 = assay: Cytotoxicity against human NCI-H292 cells assessed as growth inhibition after 72 hrs by MTT assay; conditions: NCI-H292, 72 h; in short: as §1
MDA-MB-231 = assay: Cytotoxicity against human MDA-MB-231 cells assessed as growth inhibition after 72 hrs by MTT assay; conditions: MDA-MB-231, 72 h; in short: as §1
[1] = Cytotoxicity against human PC3 cells assessed as growth inhibition after 72 hrs by MTT assay; conditions: PC-3, 72 h; in short: as §1
B16 = assay: Cytotoxicity against mouse B16 cells assessed as growth inhibition after 72 hrs by MTS assay; conditions: B16, 72 h
In short: (§2)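 Seeding per well: A549 500 cells (DMEM), HCT-116 5000 (McCoy's 5A), MCF-7 5000 (EMEM), B16 2000 (DMEM). All media had 10% FBS; cells kept at 37 °C, 5% CO2. Cells settled 6 h, then received compounds pre-diluted 250-fold from DMSO into medium, and were exposed 72 h. Wells were washed with phenol-red-free medium, given MTS for 40 min, and read at 490 nm absorbance.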

A549 = assay: Cytotoxicity against human A549 cells assessed as growth inhibition after 72 hrs by MTS assay; conditions: A549, 72 h; in short: as §2
MCF7 = assay: Cytotoxicity against human MCF7 cells assessed as growth inhibition after 72 hrs by MTS assay; conditions: MCF7, 72 h; in short: as §2
[2] = Cytotoxicity against human HCT116 cells assessed as growth inhibition after 72 hrs by MTS assay; conditions: HCT-116, 72 h; in short: as §2

SMILES: CC[C@H](C)[C@H]1C(=O)N[C@@H](C)C(=O)N(C)[C@@H](CC(C)C)C(=O)N[C@@H](Cc2ccc(OC)cc2)C(=O)N(C)[C@@H](C)C(=O)O[C@H](C)[C@H](N(C)C(=O)[C@H](CC(C)C)N(C)C(=O)[C@H](COC)N(C)C(=O)[C@@H](OC(=O)[C@H](C(C)C)N(C)C)C(C)C)C(=O)N(C)[C@@H](COC)C(=O)N1C (NMe2Val-[Hiv][NMeS](Me)[NMeL][NMeT][NMeS](Me)[NMeI]A[NMeL]Y(Me)[NMeA]; ester 4-C)
- IC50 (SF-295): 219 nM
- IC50 (NCI-H292): 124 nM
- IC50 (MDA-MB-231): 66 nM
- IC50 [1]: 80 nM

SMILES: CC[C@H](C)[C@H]1C(=O)N[C@@H](C)C(=O)N(C)[C@@H](CC(C)C)C(=O)N[C@@H](Cc2ccc(OC)cc2)C(=O)N(C)[C@H](C)C(=O)O[C@H](C)[C@H](N(C)C(=O)[C@H](CC(C)C)N(C)C(=O)[C@H](COC)N(C)C(=O)[C@@H](OC(=O)[C@H](C(C)C)N(C)C)C(C)C)C(=O)N(C)[C@@H](COC)C(=O)N1C (NMe2Val-[Hiv][NMeS](Me)[NMeL][NMeT][NMeS](Me)[NMeI]A[NMeL]Y(Me)[dNMeA]; ester 4-C)
- IC50 (SF-295): 816 nM
- IC50 (B16): 54.4 nM
- IC50 (NCI-H292): 610 nM
- IC50 (A549): 19 nM
- IC50 (MCF7): 48.6 nM
- IC50 (MDA-MB-231): 545 nM
- IC50 [2]: 44.6 nM
- IC50 [1]: 424 nM
